As usually defined, the inhibition is the drop in the measured response relative to a control, in per cent.

SMILES strings stand for the structures. Activity calls are given as the source filed them.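 How the source made its calls, unless noted: active means fluorescence slope after compound addition differing from the mean of all tested samples at 99.7% confidence, mostly higher but some lower; inactive means the rest.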

Experiment [1] in a line: inhibitors of TNFa-induced NFkB p65 translocation, primary screen, imaging, HUVEC, MLSMR starter and 10KST1 sets (AID 438;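 active means inhibition above 20% together with a positive visual image hit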;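 further: compound added about 3h40 before a 20 min TNFalpha stimulation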;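 on inhibition: signal is the nuclear over cytoplasmic p65 intensity ratio per well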). The conditions noted are these: HUVEC TNFa-induced p65 nuclear translocation; cell count: measured here: nuclei count (cytotoxicity indicator), at 2.08 µM; inhibition: at 2 µM, stronger effect = higher value, 0% TNFa-plus-vehicle, 100% no-TNFa wells.
Experiment [2] can be described thus: endothelial E-selectin expression blockers – imaging, HUVEC, immunofluorescence, MLSMR starter and 10KST1 sets, primary screen (AID 487;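 active means visually confirmed hit in the image check and inhibition above 20%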;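 on inhibition: signal is fraction of cell area covered by stained E-selectin grains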;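 on nuclei count: 100% = median nuclei count of all wells on the same plate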). The following applies: HUVEC TNFalpha-induced E-selectin immunofluorescence imaging, at 2 µM; inhibition: stronger effect = higher value; nuclei count: measured here: cell number, toxicity.
Experiment [3] in a line: Primary imaging screen for DUSP6 inhibitors that restore phospho-Erk in transfected HeLa cells, chemical complementation (AID 609;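 active means compounds giving at least 50% inhibition in the cell-based MKP-3 phosphatase rescue imaging test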;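 on inhibition: phospho-Erk level distribution per well compared with pooled transfected vehicle control wells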). The conditions noted are these: HeLa MKP-3 transfected, phospho-Erk imaging KS statistic, at 10 µM, cells stimulated with TPA for 15 min.
For experiment [4], the target named is Dual specificity protein phosphatase 6 (Homo sapiens) (UniProt Q16828). The description is as above. The conditions noted are these: HeLa MKP-3 transfected, phospho-Erk imaging KS statistic; at 10 µM; stronger effect = higher value; cells stimulated with TPA for 15 min.
Sequence of Dual specificity protein phosphatase 6 (Homo sapiens) (Q16828 whole entry, looked up): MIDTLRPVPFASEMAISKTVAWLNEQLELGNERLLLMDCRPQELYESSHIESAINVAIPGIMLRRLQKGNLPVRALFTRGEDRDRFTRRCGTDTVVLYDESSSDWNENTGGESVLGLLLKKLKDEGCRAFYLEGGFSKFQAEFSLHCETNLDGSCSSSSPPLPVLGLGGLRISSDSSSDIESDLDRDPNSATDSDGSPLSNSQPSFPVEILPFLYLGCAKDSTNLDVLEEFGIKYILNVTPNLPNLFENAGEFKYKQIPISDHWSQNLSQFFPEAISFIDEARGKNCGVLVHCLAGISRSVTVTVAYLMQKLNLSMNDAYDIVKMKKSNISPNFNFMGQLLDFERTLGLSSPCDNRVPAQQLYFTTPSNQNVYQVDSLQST
The target in experiment [5] is Voltage-gated potassium channel subunit beta-2 (Rattus norvegicus) (UniProt P62483). The experiment can be described thus: inhibitors of rat Kvbeta2 reductase activity – biochemical, NADPH fluorescence, primary screen (AID 622;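 active means fluorescence slope higher than the sample average by over 3 SD, cut at about -0.22 in these data, passing the limit was not always enough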;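 further: slope of raw intensity against log time taken from 70 to 1610 s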). The following applies: recombinant KvBeta, 4-cyanobenzaldehyde reduction, at 10 µM, stronger effect = higher value.
Sequence of Voltage-gated potassium channel subunit beta-2 (Rattus norvegicus) (P62483 whole entry, looked up): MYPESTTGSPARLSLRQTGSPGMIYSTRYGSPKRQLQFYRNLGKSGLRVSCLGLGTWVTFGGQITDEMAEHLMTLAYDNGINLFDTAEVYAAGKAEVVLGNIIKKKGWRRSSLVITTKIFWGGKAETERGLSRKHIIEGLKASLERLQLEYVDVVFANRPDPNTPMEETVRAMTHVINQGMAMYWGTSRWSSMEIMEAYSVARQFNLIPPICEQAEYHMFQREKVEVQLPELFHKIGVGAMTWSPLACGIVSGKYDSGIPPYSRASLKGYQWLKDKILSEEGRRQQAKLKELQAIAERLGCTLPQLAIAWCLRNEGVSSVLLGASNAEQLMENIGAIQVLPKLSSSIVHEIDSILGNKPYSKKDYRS
Experiment [6] has the same target. Put plainly: enhancers of rat Kvbeta2 NADPH turnover – biochemical, NADPH fluorescence, primary screen (AID 623;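 active means NADPH fluorescence slope more negative than the mean of all samples by about 3 SD, 99.7% confidence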;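 further: fluorescence intensity change per second fitted from 20 to 320 s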). The following applies: Recombinant KvBeta, NADPH fluorescence decrease slope, 10 min; at 10 µM; stronger effect = lower value.
Experiment [7] has as its target Muscarinic acetylcholine receptor M4 (Homo sapiens) (UniProt P08173). The experiment can be described thus: M4-linked GIRK flux change, two-sided – cell-based, HEK293 M4/GIRK, thallium flux, BTC-AM, M4 allosteric agonist project, primary screen (AID 625).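 Further: thallium influx through GIRK channels coupled to M4 in HEK293 cells with BTC-AM dye.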 The conditions noted are these: at 10 µM, actives lie on both sides. The essentials: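 Material: M4/GIRK1/GIRK2 stable HEK293 cell line. Medium: pH 7.3 thallium assay buffer. Dosing: single compound concentration, 10 µM final. Schedule: 1 h dye loading, 2 min kinetic read. Measured by: kinetic fluorescence with BTC-AM dye. Read-out: post-addition slope, 15–24 s, of baseline-normalized fluorescence. Benchmarks: carbachol and DMSO controls.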

Experiment [8] is described as follows: inhibitors of larval lipid processing in zebrafish, primary screen, whole organism, PED6 fluorescence, gall bladder and intestine (AID 686;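 active means a full or partial loss of lipid-probe fluorescence in the fish gall bladder, intestine or both, judged by eye; inactive means no fluorescence loss, or compound toxic to the fish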;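 further: larvae 5 to 7 days old with five fish per well; signal comes from phospholipase A2 cleavage of quenched PED6 carried via bile; overnight exposure to compound and PED6 before scoring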). The conditions noted are these: Zebrafish larvae PED6 lipid processing, fluorescence scoring; screened at 20 µM (by protocol). The essentials:
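System: live zebrafish larvae aged 5-7 days, whole organism; measure: graded gall bladder and intestinal fluorescence inhibition per well; incubation: overnight exposure; reagent: ingested quenched lipid PED6 at 100 nM; signal: By-eye fluorescence microscopy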

A short description of experiment [9]: loss of swimming-algae plug formation – whole organism, Chlamydomonas reinhardtii, WT vs cilia-less mutant, absorbance, 96-well, primary screen (AID 463189;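 active means inhibition at or above 50% relative to wild type and mutant plate controls; inactive means inhibition below 50%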;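 further: 0% = wild type cc124 cells in DMSO and 100% = ciliumless bld1 mutant cells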). The following applies: Chlamydomonas reinhardtii gravitaxis, OD600 absorbance, 2 days; at 10 µM; stronger effect = higher value.
[10] abbreviates: measured here: cell density z-score.
Where [11] appears, read: measured here: nuclear c-Myc green intensity z-score.
Setting [12] is: measured here: nuclear pErk red intensity z-score, stronger effect = higher value.

Sequence of Muscarinic acetylcholine receptor M4 (Homo sapiens) (P08173 whole entry, looked up): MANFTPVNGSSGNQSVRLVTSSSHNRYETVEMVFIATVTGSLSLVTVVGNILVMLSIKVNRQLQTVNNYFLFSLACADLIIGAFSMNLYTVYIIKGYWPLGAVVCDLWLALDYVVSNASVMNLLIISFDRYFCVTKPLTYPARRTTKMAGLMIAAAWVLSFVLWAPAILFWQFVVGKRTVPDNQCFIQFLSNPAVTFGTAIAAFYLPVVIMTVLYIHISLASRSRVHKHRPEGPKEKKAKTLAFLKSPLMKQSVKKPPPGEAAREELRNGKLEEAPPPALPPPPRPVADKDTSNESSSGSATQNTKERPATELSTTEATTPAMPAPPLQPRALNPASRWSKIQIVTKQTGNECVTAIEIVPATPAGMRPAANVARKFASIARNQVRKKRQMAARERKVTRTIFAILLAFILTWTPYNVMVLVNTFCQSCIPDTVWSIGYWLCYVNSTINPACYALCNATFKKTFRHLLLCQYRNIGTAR

In the case of `Cc1cc(C)n(-c2c(F)c(F)c(CN3CCCCC3)c(F)c2F)n1`, the cell count in experiment [1] was found to be 557. Moreover, the inhibition was 6.8% (inactive) in experiment [1], 29.4% (inactive) in experiment [2], 17.8% (inactive) in experiment [4] and 26% (inactive) in experiment [9]. Further, the nuclei count in [2] was 107%. Besides, the z-score in experiment [3] (setting [10]) is -0.661; in experiment [3] (setting [11]), 0.711; in experiment [3] (setting [12]), -1.05. The figures for the fluorescence slope in experiment [5] and in experiment [7] were -0.349 (inactive) and 0.00483 (inactive), respectively. Further, the NADPH fluorescence slope in experiment [6] is 1.9e-06 (inactive). The compound was called inactive in experiment [8].

Take `CCOC(=O)c1ccc(NC(=O)COc2ccccc2OC)cc1`: in [1], the cell count is 668. Further, the inhibition in experiment [1] was -1.6% (inactive); in experiment [2], 26.3% (inactive); in experiment [4], 33.3% (inactive); in experiment [9], -9.5% (inactive). In addition, the nuclei count in [2] is 179%. For the same compound, the z-score in [3] (setting [10]) is 1.9; in experiment [3] (setting [11]), 0.486; in [3] (setting [12]), -1.19. For the same compound, the fluorescence slope is -0.465 (inactive) in experiment [5] and 0.00666 (inactive) in experiment [7]. In addition, the NADPH fluorescence slope in experiment [6] is -0.000105 (inactive). For the same compound, in [8], the result was inactive.

For `Cc1ccc(N2CC(C(=O)Nc3ccc(N(C)C)cc3)CC2=O)cc1C` (centres undefined), in [1], the cell count is 477. Moreover, the inhibition in experiment [1] is -7.1% (inactive); in experiment [2] it was -76.8% (inactive); in [4], -1.98% (inactive); in experiment [9], -1.65% (inactive). For the same compound, the nuclei count in [2] was 107%. Moreover, the z-score in experiment [3] (setting [10]) is -1.37; in experiment [3] (setting [11]), 0.307; in experiment [3] (setting [12]) it was 1.15. Besides, the fluorescence slope in [5] was -0.411 (inactive); in [7], 0.00461 (inactive). The NADPH fluorescence slope in [6] is -9.5e-07 (inactive). Also, in experiment [8], the compound was called inactive.

Regarding `O=C(Nc1ncccc1Cl)c1cccc(F)c1`, in experiment [1], the cell count came to 527. The inhibition was 0.8% (inactive) in [1], 19.5% (inactive) in experiment [2], 3.42% (inactive) in [4] and 34.1% (inactive) in experiment [9]. For the same compound, the nuclei count in [2] stood at 88.6%. In addition, the z-score in experiment [3] (setting [10]) is -1.41; in experiment [3] (setting [11]), 0.161; in [3] (setting [12]), -0.3. In addition, the fluorescence slope in [5] is -0.419 (inactive); in [7], 0.0047 (inactive). Besides, in experiment [6], the NADPH fluorescence slope is 1.2e-05 (inactive). For the same compound, in experiment [8], the outcome was inactive.

Regarding `CCCCOC(=O)CSC1=C(C#N)C(c2ccc3c(c2)OCO3)CC(=O)N1` (centres undefined), the cell count in [1] is 650. The inhibition in [1] is -12.5% (inactive); in [2], -163% (inactive); in experiment [4], 8.31% (inactive); in experiment [9], 4.75% (inactive). Besides, the nuclei count in [2] came to 155%. Moreover, the figures for the z-score in experiment [3] (setting [10]), in [3] (setting [11]) and in experiment [3] (setting [12]) were 1.99, 0.113 and -0.175, respectively. Besides, the fluorescence slope in [5] is -0.5 (inactive); in experiment [7] it was 0.00598 (inactive). The NADPH fluorescence slope in experiment [6] is -8.3e-05 (inactive). The result in experiment [8] was inactive.

In the case of `CCCCC(CCC(=O)Nc1ccc(C(=O)OCC)cc1)C(=O)O` (centres undefined), the cell count in [1] turned out to be 378. Besides, the inhibition in experiment [1] was -11.3% (inactive); in experiment [2], -153% (inactive); in experiment [4], -0.608% (inactive); in [9] it was 5.13% (inactive). Besides, in experiment [2], the nuclei count stood at 159%. Further, the z-score in experiment [3] (setting [10]) was -0.634; in experiment [3] (setting [11]), -1.85; in [3] (setting [12]), 0.598. Moreover, the fluorescence slope in experiment [5] was -0.468 (inactive); in experiment [7] it was 0.00338 (inactive). Also, the NADPH fluorescence slope in [6] is -0.000129 (inactive). Further, the compound was called inactive in [8].

On to `O=C(CN1C(=O)c2ccccc2S1(=O)=O)NCCSCc1ccco1`, for which the cell count in experiment [1] was determined as 373. Moreover, the inhibition in experiment [1] is -5.5% (inactive); in experiment [2], -25.2% (inactive); in [4], 20.2% (inactive); in experiment [9], -7.41% (inactive). The nuclei count in experiment [2] turned out to be 142%. Further, the z-score in [3] (setting [10]) is 0.363; in [3] (setting [11]), 0.199; in experiment [3] (setting [12]), 0.301. Also, the fluorescence slope in experiment [5] is -0.457 (inactive); in experiment [7], 0.00395 (inactive). The NADPH fluorescence slope in experiment [6] is -0.000137 (inactive). In addition, the compound was classed as inactive in [8].

Take `O=C(Cc1ccc(Cl)cc1)Nc1cccc(-c2nnc(-c3ccco3)o2)c1`: in [1], the cell count was determined as 695. The inhibition in [1] is -4% (inactive); in experiment [2], 32.2% (inactive); in [4], 7.21% (inactive); in experiment [9], 5.58% (inactive). This compound registered a nuclei count in experiment [2] of 162%. Also, the z-score is 0.714 in experiment [3] (setting [10]), 1.13 in experiment [3] (setting [11]) and -0.033 in experiment [3] (setting [12]). Besides, the fluorescence slope in experiment [5] was -0.476 (inactive); in [7], 0.006 (inactive). Moreover, the NADPH fluorescence slope in experiment [6] is -7.5e-05 (inactive). Moreover, the result in experiment [8] was inactive.

In the case of `COc1cc(Cn2ccnc2)c(OC)cc1Cn1ccnc1`, in experiment [1], the cell count is 588. Besides, the inhibition in [1] is 0.1% (inactive); in experiment [2] it was -64% (inactive); in [4] it was 1.63% (inactive); in [9], 10.7% (inactive). In addition, in experiment [2], the nuclei count was found to be 154%. In addition, the z-score was 0.988 in experiment [3] (setting [10]), 1.55 in [3] (setting [11]) and 0.136 in [3] (setting [12]). In addition, the fluorescence slope in experiment [5] was -0.422 (inactive); in experiment [7], 0.0052 (inactive). For the same compound, in experiment [6], the NADPH fluorescence slope was -0.000118 (inactive). Besides, the compound was classed as inactive in [8].

With `O=C(NCCC1=CCCCC1)c1ccc(=O)oc1`, in [1], the cell count came out at 670. Moreover, the inhibition was -1.4% (inactive) in experiment [1], 33.5% (inactive) in experiment [2], -2.29% (inactive) in experiment [4] and 20.7% (inactive) in [9]. The nuclei count in experiment [2] was determined as 163%. For the same compound, the z-score in [3] (setting [10]) was -0.394; in [3] (setting [11]), -0.165; in experiment [3] (setting [12]) it was 0.265. Also, the fluorescence slope is -0.448 (inactive) in [5] and 0.00522 (inactive) in experiment [7]. The NADPH fluorescence slope in experiment [6] is -0.000197 (inactive). Further, the call in experiment [8] was inactive.

Turning to `COC(=O)Sc1nc(N2CCOCC2)c2c(c1C#N)CC(C)(C)OC2`, the cell count in experiment [1] stood at 565. Also, the inhibition in experiment [1] is -2% (inactive); in [2], -116% (inactive); in experiment [4], 3.42% (inactive); in experiment [9], 24.4% (inactive). In experiment [2], this compound registered a nuclei count of 132%. The z-score in [3] (setting [10]) is 0.0433; in [3] (setting [11]), -0.438; in [3] (setting [12]), 1.3. The fluorescence slope in experiment [5] is -0.49 (inactive); in [7], 0.00476 (inactive). In addition, the NADPH fluorescence slope in experiment [6] is -0.000143 (inactive). The compound was classed as inactive in [8].

As to `CCc1cc(=O)oc2cc(C)c(CN3CCCC(C)C3)c(O)c12` (centres undefined), the cell count in experiment [1] came to 539. Moreover, the inhibition in experiment [1] is -7.1% (inactive); in experiment [2], -2.7% (inactive); in [4] it was 12.7% (inactive); in [9], -8.79% (inactive). For the same compound, in experiment [2], the nuclei count turned out to be 109%. In addition, the results for the z-score in experiment [3] (setting [10]), in [3] (setting [11]) and in experiment [3] (setting [12]) were 1.56, 0.423 and -0.74, respectively. Moreover, the fluorescence slope is -0.486 (inactive) in [5] and 0.00473 (inactive) in experiment [7]. Also, the NADPH fluorescence slope in experiment [6] was -2.8e-05 (inactive). In addition, in experiment [8], the call was inactive.

Regarding `Cn1c(=O)c2c(nc(N3CCC(C(N)=O)CC3)n2CCSc2nc3ccccc3s2)n(C)c1=O`, the cell count in experiment [1] was 657. Also, the inhibition in experiment [1] is -10.1% (inactive); in experiment [2], -52% (inactive); in experiment [4], 7.42% (inactive); in [9] it was 21.2% (inactive). Besides, the nuclei count in experiment [2] came to 183%. In addition, the z-score in [3] (setting [10]) was 0.335; in experiment [3] (setting [11]) it was 0.459; in experiment [3] (setting [12]), -0.422. Further, the values for the fluorescence slope in experiment [5] and in experiment [7] were -0.431 (inactive) and 0.00515 (inactive), respectively. Also, in experiment [6], the NADPH fluorescence slope is -6.4e-05 (inactive). In addition, the compound was classed as inactive in [8].

Source of the values: PubChem BioAssay.
